Screens (PubChem)
The list is not random: actives were taken first. Their share in the collection is about 8.9%.
MT stabilize HCS: stabilizes microtubules in HeLa cells; HeLa tubulin immunostaining HCS, 24 h; share of cells brighter than vehicle mean+2SD; % tubulin-high responders, % at 10 µM; hit rate 0.83% among 200,000; AID 2205;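 active = plate Z-score above 3 for both tubulin-high and condensed-nucleus cell shares, with cell loss under 80%, at 10 µM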;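 also: anti alpha tubulin signal scored within the nucleus-defined area of each cell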
Dynein cargo inh: blocks dynein driven cargo transport along microtubules. 3617.4 mouse cells, GR-EGFP nuclear translocation imaging; test concentration mostly 20 µM; stimulated with dexamethasone, 1 µM; stronger effect = lower value. z-score, hits read low. hit rate 0.47% among 220,000;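 active = plate z-score of nuclear minus cytoplasmic receptor signal below a set negative limit, without overly bright fluorescence or cell loss, cut at about -3.5 in these data, passing the limit was not always enough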;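 also: z-score of nuclear minus cytoplasmic ring GR-EGFP intensity difference per well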
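medium = tetracycline-free induction medium containing charcoal-stripped FBS | probe or stimulus = dexamethasone, 1.0 µM final | timing = 48 h induction, then 1 h compound, then 30 min agonist, 37 °C | detection = automated 10x imaging of fixed Hoechst-stained cells | read-out basis = nuclear versus cytoplasmic GR-EGFP signal, averaged per well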
L major viab: Leishmania major promastigote growth inhibition | hit rate 9% among 200,000 | Leishmania major promastigotes, resazurin fluorescence viability | inhibition, % at 10 µM; in the data active = inhibition above about 50%;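 also: promastigotes grown with compound for 44 hours at 28 °C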
b-catenin transl: beta-catenin nuclear translocation modulation. AID 1665. HeLa beta-catenin nuclear translocation, immunofluorescence imaging. nuclear translocation activity, % at 5 µM. hit rate 0.3% among 190,000;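 active = nuclear translocation activity above 50% at 5 µM, with a well cell count of 50 or more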;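 also: per-cell ratio of nuclear to cytoplasmic median beta-catenin stain intensity; plate controls were DMSO negative control for no effect and GSK-3 inhibitor IX positive control for full effect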
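Signal – beta-catenin immunofluorescence imaging with DAPI · Test system – human HeLa cell line · Dosing – 5 µM primary single dose, 0.1% DMSO, 0.02–20 µM confirmation series · Measure – % activation, nuclear-to-cytoplasmic median beta-catenin signal ratio per cell · Incubation – 24 h compound exposure at 37°C, 5% CO2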
HSV replic up: HSV replication enhancement; hit rate 0.005% among 220,000; AID 1956; HSV replication augmentation in cells, fold increase; maximum fold increase; in the data active = maximum fold increase above about 1.5; tested in PC3 cells
* marks the source's active call; other numbers are inactive results; i = inactive; / = no result shown.

SMILES	MT stabilize HCS	Dynein cargo inh	L major viab	b-catenin transl	HSV replic up
O=C(c1nn2c(C(F)(F)F)cc(-c3cccs3)nc2c1Br)N1CCCc2ccccc21	6	-0.65	69*	/	i
COc1cc(/C=N/N(C)c2ccccc2)cc(Cl)c1O	3	-0.56	-1	-6	i
CC(/C=C/C(=O)c1ccc(C)cc1)=C\c1ccccc1	3	-0.72	1	0	/
O=C(Nc1ccccc1)c1ccc(S(=O)(=O)N2CCOCC2)cc1	2	1.2	7	4	i
CS(=O)(=O)N1CCN(C(=O)Cc2cccs2)CC1	3	-0.83	-5	-2	i
O=C(CSc1ccc(-c2ccco2)nn1)NCc1ccc(F)cc1	4	-1.1	28	-2	i
Cc1ccccc1NC(=S)N(C)Cc1cccs1	3	-0.052	-2	/	i
Cc1onc(-c2c(Cl)cccc2Cl)c1C(=O)c1c[nH]c(C(=O)NCCCN2CCOCC2)c1	2	4.1	-1	0	i
CCn1c(CS(=O)Cc2ccc(Cl)cc2Cl)nnc1SCc1c(Cl)cccc1Cl (stereo unspecified)	2	0.62	-3	2	i
CCc1nnc(NS(=O)(=O)c2ccc(NC(=S)NC(=O)c3ccc(OC)cc3)cc2)s1	2	0.6	55*	0	i
O=C1/C(=C/c2cccnc2)Oc2cc(OS(=O)(=O)c3ccc(Cl)cc3)ccc21	1	0.065	14	/	i
COC(=O)C1=C(C)NC(C)=C(C(=O)OC)C1c1cc2ccc(C)cc2[nH]c1=O	31*	-0.36	20	0	i
Cc1nsc2c1ccc1ccccc12	1	1.4	10	0	i
Cc1ccc(NC(=O)N(Cc2cccnc2)Cc2ccco2)cc1C	3	-0.36	92*	0	i
CC(=O)c1ccc(NC(=O)c2ccc(S(=O)(=O)N3CCCC3)cc2)cc1	2	-0.68	98*	-3	i
N=c1c2c(n(Cc3ccc(Cl)cc3)c3c1CCC3)CCC2	2	-1.2	99*	/	i
COC(=O)/C(=C\c1ccc(O)cc1)c1nc2ccccc2[nH]1	5	-3.3	34	0	i
CN(C)CC(=O)c1ccc(-c2ccccc2)cc1	4	-0.08	86*	-2	i
CC(=O)N1CCC(=NNc2ccc(S(=O)(=O)N3CCOCC3)cc2[N+](=O)[O-])CC1	2	0.036	-2	6	i
O=C(COc1ccc(Cl)cc1Cl)NCCCN1CCOCC1	5	-1	94*	2	i
Cn1nc(C(C)(C)C)c([N+](=O)[O-])c1C(=O)Nc1cccc2ccccc12	/	1.2	/	2	i
c1ccc2c(Nc3nc(N4CCOCC4)c4ccccc4n3)cccc2c1	2	-0.14	88*	-3	i
COc1ccc2c(c1)S/C(=C\C(=O)c1ccncc1)N2C	2	0.17	97*	-2	i
COc1ccc(-n2cc(CNC3CCC(O)CC3)c(-c3cccc(F)c3)n2)cc1 (stereo unspecified)	3	-0.69	84*	2	i
CC(C)Cn1cnc2c1c(=O)n(CC(=O)Nc1ccc3c(c1)OCO3)c(=O)n2Cc1ccccc1	4	0.12	20	0	i
SMILES	MT stabilize HCS	Dynein cargo inh	L major viab	b-catenin transl	HSV replic up
O=S(=O)(c1ccc(N2CCN(S(=O)(=O)c3ccc4c(c3)OCCO4)CC2)nc1)N1CCCC1	6	-0.015	18	/	i
Cc1ccc(C2=NN(S(=O)(=O)c3ccccc3)C(c3ccccc3O)C2)cc1 (stereo unspecified)	7	-0.24	97*	2	/
CC(=O)Nc1ccc(NC(=O)C(C)OC(=O)CNS(=O)(=O)c2cccc(Cl)c2)cc1 (stereo unspecified)	2	-0.69	82*	-4	i
CSc1ccccc1C(=O)Nc1cc(C)ccc1C	3	-0.12	5	-1	i
O=c1c2cnn(-c3ccccc3)c2ncn1Cc1ccccc1F	6	0.25	-6	2	i
CCCC(=O)Nc1cc(-c2nc3ncccc3o2)ccc1C	3	0.96	89*	/	i
Cn1c(CCNC(=O)c2ccccc2F)nnc1SCc1nc2ccccc2c(=O)[nH]1	1	-0.88	-5	-1	i
OCC1(Cc2cccc(F)c2)CCN(Cc2ccc3cccc(F)c3n2)CC1	2	0.18	88*	0	i
CCN(CC(=O)Nc1ccccc1OC)CC(=O)Nc1ccccc1C(F)(F)F	18*	0.45	4	4	i
C=C(C)[C@@H]1CC=C(C(=O)O)CC1	/	-0.52	/	-1	i
COc1ccc(NS(=O)(=O)c2ccc3oc(Nc4ccc5c(c4)OCCO5)nc3c2)cc1	2	-0.6	93*	-1	i
CCc1ccc(-c2nc(CSCC(=O)N3CCN(c4ccccn4)CC3)c(C)o2)cc1	8	0.45	11	/	i
COc1ccccc1NC(=O)N1CCN(c2ccnc3cc(Cl)ccc23)CC1	/	-0.13	/	2	i
CCCCNS(=O)(=O)c1ccc2nc(SCC(=O)c3ccccc3OC)[nH]c2c1	1	-0.51	99*	/	i
CCC(C)NS(=O)(=O)c1ccc(S(=O)(=O)N(CCc2ccc(OC)c(OC)c2)Cc2cccs2)cc1 (stereo unspecified)	3	-0.22	55*	2	i
Cc1nc2ccc(S(=O)(=O)NCC(=O)N3CCC(N4CCCCC4)CC3)cc2s1	3	-0.34	17	-3	i
COc1ccc(C=C2c3ccccc3C(=O)c3ccccc32)c(OC)c1	/	-0.61	/	82*	i
COc1cccc(/C=N/NC(=O)c2cccc([N+](=O)[O-])c2)c1OS(=O)(=O)c1ccccc1	3	0.1	100*	0	i
CC(=O)Nc1cc2ccccc2oc1=O	1	-0.16	-2	1	i
Cc1cccc(N(CC(=O)NCCSCc2ccco2)S(=O)(=O)c2ccccc2)c1	2	0.3	61*	0	i
O=C(NC(=S)Nc1ccccc1N1CCCC1)c1ccc([N+](=O)[O-])cc1	3	-0.5	16	6	i
COc1ccccc1S(=O)(=O)Nc1ccc2cn[nH]c2c1	2	-0.14	9	0	i
CCOc1cccc(OCCOCCN2CCCC2)c1	4	-0.29	-6	0	i
CC(=O)c1cc(-c2ccccc2)n(CC(=O)Nc2cccc(C)c2)c1C	2	1	64*	-6	i
